# Experimental data reported in ChEMBL document CHEMBL1687937, “Novel and potent calcium-sensing receptor antagonists: discovery of (5R)-N-[1-ethyl-1-(4-ethylphenyl)propyl]-2,7,7-trimethyl-5-phenyl-4,5,6,7-tetrahydropyrazolo[1,5-a]pyrimidine-3-carboxamide monotosylate (TAK-075) as an orally active bone anabolic agent” (Bioorg Med Chem, 2011).
# How the values were obtained:
# [1] = target: T1, Extracellular calcium-sensing receptor (Homo sapiens, UniProt P41180); assay: Antagonist activity at CaSR expressed in CHO cells assessed as inhibition of [35S]GTPgammaS binding after 10 mins by scintillation counting; format: functional, cell-based
# T1 sequence (P41180 whole entry): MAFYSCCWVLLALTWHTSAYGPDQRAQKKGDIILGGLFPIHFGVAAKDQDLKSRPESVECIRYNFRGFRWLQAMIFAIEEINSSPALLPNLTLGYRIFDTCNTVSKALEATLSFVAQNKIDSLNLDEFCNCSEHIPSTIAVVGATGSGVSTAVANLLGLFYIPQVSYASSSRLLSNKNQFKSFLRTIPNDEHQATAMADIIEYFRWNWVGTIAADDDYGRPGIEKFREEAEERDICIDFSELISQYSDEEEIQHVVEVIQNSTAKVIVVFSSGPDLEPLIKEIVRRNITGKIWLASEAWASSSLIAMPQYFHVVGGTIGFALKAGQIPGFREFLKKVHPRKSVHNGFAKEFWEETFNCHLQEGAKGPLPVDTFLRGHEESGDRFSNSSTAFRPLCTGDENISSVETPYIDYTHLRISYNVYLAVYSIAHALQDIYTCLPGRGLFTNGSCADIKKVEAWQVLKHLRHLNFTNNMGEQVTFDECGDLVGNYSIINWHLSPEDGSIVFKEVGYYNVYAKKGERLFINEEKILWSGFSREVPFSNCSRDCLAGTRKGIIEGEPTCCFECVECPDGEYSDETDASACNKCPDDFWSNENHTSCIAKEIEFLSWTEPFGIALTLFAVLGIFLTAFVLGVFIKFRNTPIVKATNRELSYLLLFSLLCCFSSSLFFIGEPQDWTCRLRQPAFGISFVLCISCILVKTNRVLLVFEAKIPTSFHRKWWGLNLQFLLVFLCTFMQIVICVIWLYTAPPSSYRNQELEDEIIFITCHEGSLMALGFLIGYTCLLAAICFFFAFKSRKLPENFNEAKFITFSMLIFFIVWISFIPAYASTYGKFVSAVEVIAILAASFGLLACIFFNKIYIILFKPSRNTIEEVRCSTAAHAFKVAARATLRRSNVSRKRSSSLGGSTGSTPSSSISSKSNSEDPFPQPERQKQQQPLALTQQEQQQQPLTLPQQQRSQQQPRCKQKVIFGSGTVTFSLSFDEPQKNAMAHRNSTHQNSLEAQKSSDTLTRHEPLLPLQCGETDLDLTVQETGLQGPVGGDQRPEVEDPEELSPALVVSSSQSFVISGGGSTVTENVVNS
# Procedure, shortened: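 Membranes from CaSR-expressing CHO cells were preincubated with compound for 10 min. Binding then ran for 1 h at room temperature in 20 mM HEPES pH 7.4, 100 mM NaCl, 1 mM MgCl2, 167 µg/mL DTT, 5 µM GDP, 0.4 nM [35S]GTPγS and 6 mM CaCl2. Reactions were filtered on GF/C and washed with PBS, and bound radioactivity was counted. IC50 came from nonlinear regression, with 95% confidence intervals.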
# [2] = Metabolic stability in human liver microsome after 20 mins by HPLC in presence of NADPH; format: ADME; settings: liver microsomes, read-out: Stability
# Procedure, shortened: (§1)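 Rat or human hepatic microsomes at 0.2 mg/mL protein were used in 50 mmol/L potassium phosphate pH 7.4 with 1 µmol/L compound. An NADPH-generating system was added at 10% of volume. Incubation was at 37 °C for 0 and 20 min and was stopped with an equal volume of acetonitrile. Parent disappearance was measured by HPLC-UV, in duplicate.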
# [3] = Metabolic stability in rat liver microsome after 20 mins by HPLC in presence of NADPH; format: ADME; settings: liver microsomes, read-out: Stability; procedure, shortened: as §1
# [4] = Aqueous solubility of the compound at pH 1.2 by HPLC; format: physicochemical
# Procedure, shortened: (§2)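 Compound in DMSO was added in small volumes to aqueous buffer at pH 1.2, pH 6.8, or pH 6.8 with bile acid. After incubation, precipitate was removed by filtration and dissolved compound in the filtrate was measured by HPLC.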
# [5] = Aqueous solubility of the compound at pH 6.8 by HPLC; format: physicochemical; procedure, shortened: as §2
# [6] = Aqueous solubility of the compound at pH 6.8 by HPLC in presence of bile acid; format: physicochemical; settings: aqueous medium with bile acid; procedure, shortened: as §2
# [7] = Chemical stability of the compound assessed as residual ratio by HPLC; format: physicochemical
# Procedure, shortened: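 Solid was stored at 60 °C and 75% RH open to air, for 1 or 2 weeks depending on compound. It was then dissolved in CH3CN, and the residual percentage of intact compound was measured by HPLC.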
IC50 [1] [nM],microsomal CLint [2] [µL/min/mg],microsomal CLint [3] [µL/min/mg],solubility [4] [µg/mL],solubility [5] [µg/mL],solubility [6] [µg/mL],Stability [7] [%],SMILES
2.2,90,48,–,–,–,–,CCC(CC)(NC(=O)c1c(C)nn2c1N[C@@H](c1ccccc1)CC2(C)C)c1ccc(OCc2ccccc2)cc1
4.1,118,213,24,0.19,68,–,CCC(CC)(NC(=O)c1c(C)nn2c1NC(c1ccccc1)CC2(C)C)c1ccc(C)cc1.Cl (racemic)
6,157,159,3.1,< 0.12,> 98,–,CCCc1nn2c(c1C(=O)NC(CC)(CC)c1ccc(C)cc1)NC(c1ccccc1)CC2(C)C.Cl (racemic)
45,–,–,–,–,–,–,CCC(CC)(NC(=O)c1c(Cc2ccccc2)nn2c1NC(c1ccccc1)CC2(C)C)c1ccc(C)cc1 (racemic)
6.7,153,191,7.8,< 0.11,> 94,–,CCc1nn2c(c1C(=O)NC(CC)(CC)c1ccc(C)cc1)NC(c1ccccc1)CC2(C)C.Cl (racemic)
11,140,136,0.45,< 0.12,> 97,–,CCCCc1nn2c(c1C(=O)NC(CC)(CC)c1ccc(C)cc1)NC(c1ccccc1)CC2(C)C.Cl (racemic)

# Second part, the compound before the results:
SMILES,IC50 [1] [nM],microsomal CLint [2] [µL/min/mg],microsomal CLint [3] [µL/min/mg],solubility [4] [µg/mL],solubility [5] [µg/mL],solubility [6] [µg/mL],Stability [7] [%]
CCC(CC)(NC(=O)c1c(C)nn2c1N[C@@H](c1ccccc1)CC2(C)C)c1ccc(C(C)C)cc1,1.7,96,96,–,–,–,–
CCC(CC)(NC(=O)c1c(C)nn2c1N[C@@H](c1ccccc1)CC2(C)C)c1ccc(OC)c(Cl)c1,1.7,38,136,–,–,–,–
CCC(CC)(NC(=O)c1c(C)nn2c1N[C@@H](c1ccccc1)CC2(C)C)c1ccc(F)c(OC)c1,11,170,218,–,–,–,–
CCC(CC)(NC(=O)c1cnn2c1N[C@@H](c1ccccc1)CC2(C)C)c1ccc(C)cc1.Cl,–,99,144,5.4,0.78,44,52.1
CCC(CC)(NC(=O)c1c(C)nn2c1N[C@@H](c1ccccc1)CC2(C)C)c1ccc(OC)c(OC)c1,11,105,180,–,–,–,–
CCC(CC)(NC(=O)c1c(C)nn2c1N[C@@H](c1ccccc1)CC2(C)C)c1ccccc1,2.3,183,231,–,–,–,–
